Entries after “also recorded” stand apart in the source; their conditions may differ.

From PMC6583925 (Journal of medicinal chemistry, 2019) come the findings set out here.

One assay concerns the target T1, ABHD12 (Mus musculus, UniProt Q99LR1).
T1 sequence (Q99LR1 1-398): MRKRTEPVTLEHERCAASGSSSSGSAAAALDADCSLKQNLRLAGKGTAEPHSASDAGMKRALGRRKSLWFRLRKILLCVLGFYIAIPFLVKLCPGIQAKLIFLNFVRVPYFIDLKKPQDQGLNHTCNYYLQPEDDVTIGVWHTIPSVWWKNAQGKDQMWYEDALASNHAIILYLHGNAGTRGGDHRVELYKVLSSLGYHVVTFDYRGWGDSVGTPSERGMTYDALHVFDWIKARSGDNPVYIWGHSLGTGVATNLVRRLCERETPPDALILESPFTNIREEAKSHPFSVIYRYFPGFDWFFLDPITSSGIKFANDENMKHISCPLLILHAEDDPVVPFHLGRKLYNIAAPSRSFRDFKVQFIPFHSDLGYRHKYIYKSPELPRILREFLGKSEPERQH
Description: gel-based competitive ABPP using the FP-Rh probe, mouse brain membrane proteome. Format: biochemical. The settings on record: up to 10 μM. The gist of the method: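 Mouse brain membrane fraction was prepared by dounce homogenization in DPBS, a 1,400 × g clearing spin, and a 16,000 × g spin (45 min, 4 °C). Proteome (1 mg/mL) was pretreated with test compound (20 min rt for (thio)ureas; 45 min 37 °C for carbamates), then labeled with FP-Rh (1 μM final, 45 min, 37 °C). Samples were quenched in SDS loading buffer, separated by SDS-PAGE and read by in-gel fluorescence.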
With `COc1ccc(N2CCN(C(=O)ON3C(=O)C4CN(Cc5ccc(Oc6ccccc6)cc5)CCN4C3=O)CC2)cc1` (stereo not shown) [ABC34], the “ABHD12 activity” value was “negligible ABHD12 activity up to 10 μM”.

The target in another assay is T1, ABHD12. Description: gel-based ABPP of mouse brain membrane proteome using the JJH350 probe. Format: biochemical. As to conditions: JJH350 probe; SAR statements. The gist of the method:
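Mouse brain was dounce-homogenized in DPBS, cleared at 1,400 × g (3 min, 4 °C) and spun at 16,000 × g (45 min, 4 °C); the membrane pellet was washed and resuspended. Proteome (1 mg/mL) was pretreated with test compound (20 min rt for (thio)ureas; 45 min 37 °C for carbamates), then labeled with JJH350 (2 μM final, 45 min, 37 °C).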
On to `FC(F)(F)Oc1ccc(Oc2ccnc(N3CCC[C@H](NC(=S)Nc4cccnc4)C3)c2Cl)c(Cl)c1` [(S)-DO271], for which the “ABHD12 inhibitory activity, gel-based ABPP” value was “less active than (R)-DO271”.
Turning to `Cc1cnc(N2CCN(NC(=S)Nc3cccnc3)CC2)c(Cl)c1` [DO127], the “ABHD12 inhibitory activity, gel-based ABPP” value is recorded as “did not show any ABHD12 inhibitory activity”.
Still for that read-out and setting: in the case of `Cc1cnc(N2CCC(NC(=S)Nc3cccnc3)CC2)c(Cl)c1` [DO129, N-3-Pyridyl-N’-[1-{3-chloro-5-(methyl)pyridin-2-yl}piperidin-4-yl]thiourea] it was “exhibited ABHD12 inhibitory activity”; in that of `FC(F)(F)c1cnc(N2CCC(NC(=S)Nc3cccnc3)CC2)c(Cl)c1` [DO130], “ABHD12 inhibitory activity as commercial AW01275”; in that of `O=C(Nc1cccnc1)NC1CCN(c2ncc(C(F)(F)F)cc2Cl)CC1` [compound 8], “substantial loss in activity”.
The same measure, in the same setting: in the case of `COc1ccc(NC(=S)NC2CCN(c3ncc(C(F)(F)F)cc3Cl)CC2)cn1` [compound 9, N-{6-(methoxy)Pyridin-3-yl}-N’-[1-{3-chloro-5-(trifluoromethyl)pyridin-2-yl}piperidin-4-yl]thiourea] it was “diminished potency towards ABHD12”; in that of `FC(F)(F)c1cnc(N2CCC(NC(=S)Nc3cnc4ccccc4c3)CC2)c(Cl)c1` [compound 10], “diminished potency towards ABHD12”.
On the same count and under the same terms, in the case of `FC(F)(F)c1cnc(N2CCC(NC(=S)N3CCCc4ccccc43)CC2)c(Cl)c1` [compound 11] it was “diminished potency towards ABHD12”.
With `FC(F)(F)c1cnc(N2CCC(NC(=S)Nc3ccccc3)CC2)c(Cl)c1` [compound 12], the “ABHD12 inhibitory activity, gel-based ABPP” value was “retained some ABHD12 inhibitory activity, albeit slightly lower than that of DO130”.
On the same count and under the same terms, in the case of `FC(F)(F)c1cnc(N2CCCC(NC(=S)Nc3cccnc3)C2)c(Cl)c1` (stereo not shown) [compound 13, N-3-Pyridyl-N’-[1-{3-chloro-5-(trifluoromethyl)pyridin-2-yl}piperidin-3-yl]thiourea] it was “abolished ABHD12 inhibitory activity; also recorded: dramatically reduced ABHD12 inhibitory activity”; in that of `FC(F)(F)c1cnc(N2CCC(NC(=S)Nc3cccnc3)C2)c(Cl)c1` (stereo not shown) [compound 14], “near-complete loss”; in that of `FC(F)(F)c1cnc(N2CCCC(NC(=S)Nc3cccnc3)CC2)c(Cl)c1` (stereo not shown) [compound 15], “substantial reductions”.
For the molecule `CN(C(=S)Nc1cccnc1)C1CCN(c2ncc(C(F)(F)F)cc2Cl)CC1` [compound 20], the “ABHD12 inhibitory activity, gel-based ABPP” value was “weakened ABHD12 activity”.
Take `FC(F)(F)c1cnc(N2C3CCC2CC(NC(=S)Nc2cccnc2)C3)c(Cl)c1` (stereo not shown) [compound 21]: the “ABHD12 inhibitory activity, gel-based ABPP” value is “impaired ABHD12 activity relative to DO130”.
For `S=C(Nc1cccnc1)NC1CCN(c2ncccc2Cl)CC1` [compound 22], the “ABHD12 inhibitory activity, gel-based ABPP” value is “abolished ABHD12 activity up to 5 μM”.
With `FC(F)(F)c1ccc(N2CCC(NC(=S)Nc3cccnc3)CC2)nc1` [compound 23], the “ABHD12 inhibitory activity, gel-based ABPP” value was “only a small loss in potency”.
The same measure, in the same setting: in the case of `FC(F)(F)c1ccnc(N2CCC(NC(=S)Nc3cccnc3)CC2)c1` [compound 24] it was “first sub-micromolar inhibitors in this series”; in that of `FC(F)(F)c1cccc(N2CCC(NC(=S)Nc3cccnc3)CC2)n1` [compound 26], “first sub-micromolar inhibitors in this series”; in that of `COc1ccnc(N2CCC(NC(=S)Nc3cccnc3)CC2)c1` [compound 31], “even more deleterious effect”.
The same measure, in the same setting: in the case of `Fc1ccc(Oc2ccnc(N3CCC(NC(=S)Nc4cccnc4)CC3)c2)cc1` [compound 37] it was “increased potency”; in that of `FC(F)(F)Oc1ccc(Oc2ccnc(N3CCC(NC(=S)Nc4cccnc4)CC3)c2)cc1` [compound 38], “increased potency”.
Still for that read-out and setting: in the case of `Cc1c(Oc2ccc(OC(F)(F)F)cc2)ccnc1N1CCC(NC(=S)Nc2cccnc2)CC1` [compound 40, N-3-Pyridyl-N’-(1-[3-methyl-4-{4-(trifluoromethoxy)phenoxy}pyridine-2-yl]piperidin-4-yl)thiourea] it was “did not alter potency”.
In the case of `N#Cc1c(Oc2ccc(OC(F)(F)F)cc2)ccnc1N1CCC(NC(=S)Nc2cccnc2)CC1` [compound 41], the “ABHD12 inhibitory activity, gel-based ABPP” value was “reduced ABHD12 inhibitory activity”.
Consider `FC(F)(F)Oc1ccc(Oc2ccnc(N3CCC(NC(=S)Nc4cccnc4)CC3)c2C(F)(F)F)cc1` [compound 42], for which the “ABHD12 inhibitory activity, gel-based ABPP” value is “reduced ABHD12 inhibitory activity”.

Staying with this assay, now noted: compared to 28 or 38.
On to `FC(F)(F)Oc1ccc(Oc2ccnc(N3CCC(NC(=S)Nc4cccnc4)CC3)c2Cl)cc1` [compound 39], for which the “increase in ABHD12 inhibitory activity” value was above 10 fold.

The same assay, now with this note: compared to DO264.
For `FC(F)(F)Oc1ccc(Oc2ccnc(N3CCCC(NC(=S)Nc4cccnc4)C3)c2Cl)c(Cl)c1` (racemic) [(S,R)-DO271], the “reduction in potency for ABHD12 inhibition” value was ~ 10,000 fold.

The same assay, now with this note: relative to 39.
For the molecule `FC(F)(F)Oc1cccc(Oc2ccnc(N3CCC(NC(=S)Nc4cccnc4)CC3)c2Cl)c1` [compound 43], the “lower potency of regioisomers” value is reported as 3–4 fold.
On the same count and under the same terms, in the case of `FC(F)(F)Oc1ccccc1Oc1ccnc(N2CCC(NC(=S)Nc3cccnc3)CC2)c1Cl` [compound 44] it was 3–4 fold.

Still in this assay, the particulars now being: relative to the 4-CF3 analogue.
In the case of `S=C(Nc1cccnc1)NC1CCN(c2cc(Cl)ccn2)CC1` [compound 30], the “decrease in ABHD12 inhibitory activity on substituting the 4-CF3 group” value is ~ 3 fold.

In another assay the target is T2, ABHD12 (Homo sapiens, UniProt Q8N2K0).
T2 sequence (Q8N2K0 1-398): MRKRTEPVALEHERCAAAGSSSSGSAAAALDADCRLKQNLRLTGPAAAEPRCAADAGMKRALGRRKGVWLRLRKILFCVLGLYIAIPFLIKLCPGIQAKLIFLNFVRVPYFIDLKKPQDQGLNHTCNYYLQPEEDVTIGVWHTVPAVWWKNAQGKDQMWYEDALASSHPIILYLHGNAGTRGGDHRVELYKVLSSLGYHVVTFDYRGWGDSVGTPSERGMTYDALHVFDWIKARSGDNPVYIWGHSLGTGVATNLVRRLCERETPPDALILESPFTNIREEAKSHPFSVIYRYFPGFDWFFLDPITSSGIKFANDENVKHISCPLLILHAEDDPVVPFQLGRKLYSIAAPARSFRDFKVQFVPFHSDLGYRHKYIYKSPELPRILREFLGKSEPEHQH
The assay is described as follows: lyso-PS hydrolysis. Format: biochemical. As to conditions: 17:1 lyso-PS 100 μM. The gist of the method:
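Test compound preincubated 20 min at room temperature with ABHD12-overexpressing HEK293T membrane (0.25 mg/mL) in DPBS. 17:1 lyso-PS added (100 μM final) and run 30 min at 37 °C. Quench: 2:1 CHCl3/MeOH containing 1 nmol 15:0 FFA internal standard. Organic phase analysed by LC-MS, ESI negative mode, SIM at m/z 267.20 (17:1 FFA product) and 241.20 (15:0 FFA).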
In the case of `Cc1cnc(N2CCN(NC(=S)Nc3cccnc3)CC2)c(Cl)c1` [DO127], the “ABHD12 inhibitory activity, lyso-PS substrate assay” value is recorded as “did not show any ABHD12 inhibitory activity”.

For the next assay, the system named is serine hydrolases. The assay is described as follows: selectivity by gel-based ABPP with FP-Rh in mouse brain proteome. The settings on record: FP-Rh probe. Format: biochemical. In outline: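 Mouse brain homogenised in DPBS and cleared at 1,400 × g. Membranes pelleted at 16,000 × g (45 min, 4 °C) and resuspended in DPBS; used at 1 mg/mL. Test compound pretreatment: (thio)ureas 20 min at room temperature, NHH-carbamates 45 min at 37 °C. FP-Rh labelling (1 μM final) 45 min at 37 °C. Readout: 10% SDS-PAGE, in-gel fluorescence, band intensities quantified.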
In the case of `COc1ccc(N2CCN(C(=O)ON3C(=O)C4CN(C(=O)c5ccc(Oc6ccccc6)cc5)CCN4C3=O)CC2)cc1` (stereo not shown) [JJH329, 1,3-Dioxo-7-(4-phenoxybenzoyl)hexahydroimidazo[1,5-a]pyrazine-2(3H)-yl 4-(4-methoxyphenyl)piperazine-1-carboxylate], the “selectivity / off-targets among serine hydrolases” value is reported as “ABHD6 was observed as the only off-target”.

The next assay concerns the target T1, ABHD12.
Test: not given
Format: in vivo. As to conditions: 30 mg/kg, i.p., mice. The gist of the method:
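Test compound was suspended in EtOH/PEG40 1:1 by bath sonication, then diluted with 9 volumes of DPBS (EtOH/PEG40/DPBS 1:1:18). Freshly prepared solution was given i.p. at 10 μL/g body weight. Mice were anesthetized with isoflurane and euthanized by cervical dislocation, and tissues were harvested. Tissue membrane proteomes were labeled with JJH350 (2 μM, 45 min, 37 °C), clicked to rhodamine azide and read by in-gel fluorescence.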
Take `COc1ccc(N2CCN(C(=O)ON3C(=O)C4CN(C(=O)c5ccc(Oc6ccccc6)cc5)CCN4C3=O)CC2)cc1` (stereo not shown) [JJH329, 1,3-Dioxo-7-(4-phenoxybenzoyl)hexahydroimidazo[1,5-a]pyrazine-2(3H)-yl 4-(4-methoxyphenyl)piperazine-1-carboxylate]: the “in vivo inhibition of ABHD12” value was “only marginal inhibition of ABHD12”.

The next assay addresses T2, ABHD12.
Test: not given
Format: biochemical. As to conditions: FP-Rh probe 1 μM.
As for `FC(F)(F)c1cnc(N2CCC(NC(=S)Nc3cccnc3)CC2)c(Cl)c1` [DO130], the “time-dependent inhibition of ABHD12” value is listed as “did not show time-dependent inhibition of ABHD12”.
